An excerpt weighted towards active compounds, which were near 2.9% of everything screened.
Autophagy mod – autophagy modulators in MEF cells, primary screen, imaging, high-content, MEF GFP-LC3. 190,000 tested, 0.98% active. AID 463193, 2010. MEF GFP-LC3 puncta imaging; test concentration mostly 10 µM. calls only at 10 µM (by protocol);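 active means percentage of spot-positive cells more than 3 SD above its plate mean, without a fluorescence outlier flag or 80% toxicity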;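 further: spot-positive cell cutoff set from DMSO-treated cells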
Wee1 degr inh – Wee1 degradation inhibitors, primary screen, cell-based, HeLa, Wee1K328M-luciferase, luminescence. Wee1-like protein kinase (Homo sapiens), P30291. HeLa Luc-Wee1K328M stability; 100% = proteasome inhibitor MG132 effect. reporter increase, % at 5 µM. 220,000 tested, 1.2% active. AID 1321, 2008;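 active means activation above the mean of all tested compounds plus 3 SD, set per screening run, cut at about 8.8% in these data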;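 further: cells exposed to compound for 20 h before luminescence read; 0% = DMSO alone and 100% = MG132 at 30 µM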
Target sequence (P30291 whole entry K328M): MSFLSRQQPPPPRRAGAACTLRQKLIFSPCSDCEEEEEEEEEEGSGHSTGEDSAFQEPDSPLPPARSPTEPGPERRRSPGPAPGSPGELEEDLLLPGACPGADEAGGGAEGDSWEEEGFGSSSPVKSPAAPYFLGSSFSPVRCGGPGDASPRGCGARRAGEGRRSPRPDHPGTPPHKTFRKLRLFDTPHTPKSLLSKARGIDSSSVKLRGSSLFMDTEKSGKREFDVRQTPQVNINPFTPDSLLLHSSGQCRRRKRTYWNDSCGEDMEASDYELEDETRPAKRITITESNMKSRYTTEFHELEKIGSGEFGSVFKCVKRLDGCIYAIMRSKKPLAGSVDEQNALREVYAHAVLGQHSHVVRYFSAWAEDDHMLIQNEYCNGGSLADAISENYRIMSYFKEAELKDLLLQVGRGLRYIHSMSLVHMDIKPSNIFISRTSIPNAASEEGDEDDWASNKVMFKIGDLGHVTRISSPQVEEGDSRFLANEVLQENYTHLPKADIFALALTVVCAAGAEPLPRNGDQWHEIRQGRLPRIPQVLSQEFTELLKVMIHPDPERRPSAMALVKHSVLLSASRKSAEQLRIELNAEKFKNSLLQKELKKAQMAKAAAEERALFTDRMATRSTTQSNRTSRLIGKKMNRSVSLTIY
b-catenin transl – modulators of beta-catenin nuclear translocation, primary screen, imaging, HeLa cells, immunofluorescence, high-content. 190,000 tested, 0.3% active. nuclear translocation activity, % at 5 µM. AID 1665, 2009;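 active means nuclear translocation activity above 50% at 5 µM, with a well cell count of 50 or more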;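 further: per-cell ratio of nuclear to cytoplasmic median beta-catenin stain intensity; plate controls were DMSO negative control for no effect and GSK-3 inhibitor IX positive control for full effect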
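Technique: fluorescence imaging of beta-catenin antibody stain plus DAPI / Material: human HeLa cell line / Incubation: compound treatment 24 h, 37°C, 5% CO2 / Read-out basis: % activation of per-cell nuclear versus cytoplasmic median beta-catenin signal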
MT stabilizer – microtubule stabilizers in HeLa cells, primary screen, imaging, high-content imaging; HeLa tubulin immunostaining HCS, 24 h; share of cells brighter than vehicle mean+2SD; 200,000 tested, 0.83% active; % tubulin-high responders, % at 10 µM; AID 2205, 2009;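 active means plate Z-score above 3 for both tubulin-high and condensed-nucleus cell shares, with cell loss under 80%, at 10 µM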;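 further: anti alpha tubulin signal scored within the nucleus-defined area of each cell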
Insulin prom up – insulin promoter activators in MIN6 cells, imaging, high-content screening, mouse beta cells. MIN6 insulin promoter-GFP reporter; hits give high values. z-score at 5 µM. 190,000 tested, 0.3% active. AID 1625, 2009;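 active means z-score above 3 at 5 µM with at least 500 cells counted in the well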
* marks the source's active call; other numbers are inactive results; i = inactive; ? = inconclusive; · = no result shown; + = active, no number.

SMILES	Autophagy mod	Wee1 degr inh	b-catenin transl	MT stabilizer	Insulin prom up
CCCCc1ccc(NC(=O)C(C)CC)cc1 (stereo not given)	i	3.0	1.0	3.0	-0.62
O=C(N/N=C/c1ccccn1)c1ccc(N/N=C/c2ccccn2)cc1	i	1.8	0.9	3.7	-0.31
CCCCNC(=O)c1cc2ccccc2s1	i	-2.5	0.6	1.5	-0.24
Cc1onc(-c2c(F)cccc2Cl)c1C(=O)NC(=S)NCc1cccnc1	i	-1.3	0.6	3.6	-0.03
COc1ccc(NC(=O)c2cccc(Oc3ccc([N+](=O)[O-])cc3Cl)c2)cc1	i	1.6	92.6*	8.3	·
O=C(N/N=C/c1c(-c2ccccc2)[nH]c2ccccc12)c1cccnc1	i	2.8	38.6	18.2*	0.45
Cc1ccc(F)c(NC(=O)/C(C#N)=C(\O)c2ccc(C(C)(C)C)cc2)c1	i	2.3	-3.5	2.4	0.26
COc1ccc(-c2ncncc2-c2csc(C)n2)c(O)c1	+	2.9	-0.4	3.6	0.24
CCOC(=O)C1(Cc2ccccc2)CCN(Cc2cccc3c2OCO3)CC1	+	-2.2	0.0	2.0	-0.38
O=C1NC(c2cccs2)Nc2sc3c(c21)CCCC3 (stereo not given)	i	8.9*	-1.1	1.9	0.84
COc1ccc(-c2nc(CC(=O)O)cs2)cc1OC	i	22.7*	-4.2	0.7	0.72
CSc1nnc(C)c(/C=C/Nc2ccc(F)cc2)n1	i	-0.4	·	1.7	·
O=C(Nc1ccc(Cl)cc1)NN1CC(=O)N(c2cccc(C(F)(F)F)c2)CC1=O	·	-0.1	-0.5	·	-0.55
CC(=O)Nc1nc(SCC(=O)NCc2ccc(F)cc2)[nH]c(=O)c1NC(=O)c1cccs1	+	-3.5	0.6	4.0	-0.19
CCOc1c(Br)cc(CNc2ccc(N3CCOCC3)cc2)cc1OC	·	-3.8	0.1	·	-1.82
Cc1c(C(=O)Nc2ccc(Cl)cc2)c2ccccn2c1C(=O)c1ccc([N+](=O)[O-])cc1	+	3.2	·	1.5	-0.34
CCOc1ccc2cc(C3CC(c4ccco4)=NN3S(=O)(=O)c3ccccc3)c(Cl)nc2c1 (stereo not given)	i	-0.9	-5.5	3.0	-1.12
N#CCCN(Cc1cccnc1)C(=S)NC(=O)C1CC1	i	-4.2	-0.9	2.4	·
O=C(CC1SC(=Nc2ccccc2)N(CCO)C1=O)Nc1ccccc1 (stereo not given)	i	-1.3	-1.0	3.3	0.83
Cc1ccc(-n2ncc3c(NCc4ccco4)ncnc32)cc1C	i	3.4	-0.5	9.4*	-1.64
COCCn1c(-c2ccc(Cl)cc2Cl)nc2c(c(=O)c3ccccc3n2C)c1=O	+	-4.1	-2.3	4.4	-0.36
O=C(O)c1ccc2c(c1)CCC2	i	2.8	-0.9	6.4	-0.27
CCOc1ccc(C2C(C(=O)c3cccs3)=C(O)C(=O)N2Cc2cccnc2)cc1 (stereo not given)	+	-2.1	-1.0	3.5	-0.48
COc1ccc(C2C(C#N)=C(N)Oc3c2sc2nc(C)cc(C)c32)cc1 (stereo not given)	i	10.4*	7.0	6.1	·
CCC(Sc1nc2cc3c(cc2c(=O)n1Cc1ccco1)OCO3)C(=O)Nc1ccccc1OC (stereo not given)	+	-1.5	0.4	7.4	-0.17
SMILES	Autophagy mod	Wee1 degr inh	b-catenin transl	MT stabilizer	Insulin prom up
Cc1ccc(C2C(C(=O)c3cccs3)=C(O)C(=O)N2c2nnc(C)s2)cc1 (stereo not given)	i	-1.1	-0.7	3.7	0.54
CC1=C(C(=O)c2ccccc2)C(c2ccc(OC(F)F)cc2)NC(=S)N1 (stereo not given)	i	-3.8	4.4	22.4*	0.56
CCOC(=O)c1c(NC(=O)Nc2ccc(C)cc2)sc2c1CCN(C)C2	·	10.4*	2.1	·	-0.08
CN(C)c1ccc(/C=C/c2ccc3ccccc3[n+]2C)cc1	+	-4.3	-0.2	31.6	?
CCC1(c2ccc(F)cc2)NC(=O)N(CC(=O)Nc2ccc(S(N)(=O)=O)cc2)C1=O (stereo not given)	i	-0.6	-5.9	3.1	-0.75
COc1ccccc1/C=C/C(=O)Nc1ccc2c(c1)OCCO2	i	1.8	72.8*	24.4*	-0.1
CC1CCCCN1S(=O)(=O)c1ccc(C(=O)Nc2ccccc2-c2nc3ccccc3[nH]2)cc1 (stereo not given)	i	10.5*	2.1	3.6	-1.37
Clc1cccc(Cl)c1CSc1nnc(CN2CCOCC2)n1-c1ccccc1	i	10.5*	·	1.7	-0.99
Cc1ccccc1-c1nc(-c2ccc(NC(=O)c3ccc4c(c3)OCO4)cc2)no1	i	3.0	12.5	1.5	·
COc1cccc(C(=O)CSc2nnc(CNS(=O)(=O)c3ccc(C)cc3)n2C)c1	i	9.7*	-5.6	2.2	-0.95
O=C1/C(=C/c2ccc(N3CCCC3)cc2)NC(=S)N1C1CC1	+	1.5	-6.2	1.9	·
CC1CCCCC1NC(=O)COC(=O)c1cc(=O)c2ccccc2o1 (stereo not given)	i	-2.3	-1.6	2.8	-0.65
CCOC(=O)N1CCN(C(=O)c2ccc3c(=O)n(CCc4ccccc4)c(=O)[nH]c3c2)CC1	i	-4.0	-4.2	2.5	-0.29
Cn1c(CCN2CCCCC2)nc2cc([N+](=O)[O-])ccc21	i	-2.4	-2.1	2.5	-0.3
Cc1cc2cc(CNC(=S)NC3CCCCC3)ccc2[nH]1	i	9.9*	-1.4	1.9	0.35
CC(Sc1nc2ccccc2[nH]1)C(=O)Nc1ccccc1F (stereo not given)	i	4.3	-1.3	4.1	-0.35
COc1cc(C2C(C#N)=C(N)N(c3cccnc3)C3=C2C(=O)CCC3)ccc1O (stereo not given)	i	-0.4	·	1.5	-0.32
Nc1nc(COc2ccc(F)cc2Cl)nc(N2CCCCC2)n1	i	0.3	-2.1	1.8	0.51
Cc1ccc(Nc2nc(C)c3c(n2)CC(C)CC3=O)c(C)c1 (stereo not given)	·	-1.9	0.4	·	-0.59
COc1ccc([N+](=O)[O-])cc1N(CC(=O)NCC1CCCO1)S(C)(=O)=O (stereo not given)	i	-2.0	-2.2	4.6	-0.05
O=c1[nH]c(=S)[nH]cc1Oc1ccc(Cl)cc1Cl	·	9.0*	-0.8	·	-0.61
CCOc1cc(CNc2ccc3c(c2)OCCO3)cc(Br)c1OCC(N)=O	i	0.3	-0.8	21.1	-1.11
Cc1ccc(NC(=O)NNC(=O)c2snnc2C)cc1	i	5.8	-1.5	3.6	0.16
COc1cc(NC(=S)NCCCN2CCOCC2)cc(OC)c1	i	9.6*	-6.3	1.7	0.03
O=C(c1ccc([N+](=O)[O-])cc1)N(Cc1ccc(Br)cc1)N1C(=O)CCCC1=O	+	4.3	·	2.2	0.98
COc1ccc2[nH]c3c(NCc4ccco4)ncnc3c2c1	i	7.2	6.1	27.0*	-0.28
COc1ccc(C2=NC(=O)/C(=C\c3cc(OC)c(OC)c(OC)c3)O2)cc1	i	3.3	5.3	1.8	3.04*
NC(=O)CCS(=O)(=O)c1ccccc1	i	-1.2	0.4	3.6	-0.06

Screening results (PubChem)
